The list is not random: actives were taken first. Their share in the collection is about 2.1%.
MMP-13 inhibitor: human MMP13 inhibitors, primary screen, biochemical, FRET peptide cleavage; MMP-13 fTHP FRET cleavage, Mca fluorescence; inhibition, % at 4 µM; actives 0.07% (n = 65,000);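 active = inhibition above the mean of compound-free control plate wells plus 3 SD, cut at about 14% in these data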;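 also: 0% = DMSO wells and 100% = wells with reference MMP-13 inhibitor after basal subtraction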
SF1 activator: activators of human SF-1, primary screen, cell-based, CHO-K1, Gal4-SF-1 LBD, luciferase luminescence | Steroidogenic factor 1 (Homo sapiens), Q13285 | CHO-K1 Gal4-SF-1 LBD luciferase reporter; % increase over DMSO SF-1-specific signal | activation, % at 10 µM | actives 1.9% (n = 65,000) | AID 522, 2006;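 active = activation above the mean activation of all tested compounds plus 3 SD, cut at about 50% in these data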
Target sequence (Q13285 whole entry, looked up, the tested form may be a part): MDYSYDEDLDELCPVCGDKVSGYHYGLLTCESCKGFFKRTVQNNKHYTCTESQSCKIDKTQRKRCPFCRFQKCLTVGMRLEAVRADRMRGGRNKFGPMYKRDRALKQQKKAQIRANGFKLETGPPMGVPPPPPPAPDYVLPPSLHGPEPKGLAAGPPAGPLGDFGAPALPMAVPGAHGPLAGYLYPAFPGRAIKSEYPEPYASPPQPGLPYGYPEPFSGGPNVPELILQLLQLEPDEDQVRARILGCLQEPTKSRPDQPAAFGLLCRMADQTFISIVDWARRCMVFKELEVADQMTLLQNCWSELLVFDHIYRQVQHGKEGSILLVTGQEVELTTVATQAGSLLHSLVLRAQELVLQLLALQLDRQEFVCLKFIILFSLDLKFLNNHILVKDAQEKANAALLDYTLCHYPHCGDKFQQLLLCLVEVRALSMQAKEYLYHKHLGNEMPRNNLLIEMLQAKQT
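Material: Gal4–SF-1 LBD one-hybrid luciferase reporter in CHO-K1 cells | Amount: 4,000 cells per well | Compound dosing: 10 µM single point, 1% DMSO | Schedule: 20 h compound treatment, 37 °C | Measured by: SteadyLite luciferase luminescence | Evaluation: Percent activation versus DMSO | Control set: DMSO-treated SF-1-transfected cells as negative, DMSO-treated mock-transfected cells lacking SF-1 as background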
TNAP act DEA: human TNAP enzyme activators, primary screen, biochemical, luminescent, intermediate phosphate acceptor level; Alkaline phosphatase, tissue-nonspecific isozyme (Homo sapiens), P05186; purified TNAP, CDP-star luminescence, 100 mM DEA, 30 min; hits give high values; scale: 0 levamisole-inhibited, 1 vehicle-only enzyme; activation factor at 20 µM; 64,000 tested, under 10 active; AID 813, 2007;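 active = activation factor of at least 2 at 20 µM, relative to controls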
RORA act: activators of orphan receptor RORA, primary screen, cell-based, luminescence. actives 1.5% (n = 65,000). AID 560, 2006. activation, % at 10 µM. Nuclear receptor ROR-alpha (Homo sapiens), P35398. CHO-K1 Gal4-RORA LBD luciferase reporter; percent increase over mock-subtracted basal signal;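 active = activation above the mean of all tested compounds plus 3 SD, cut at about 49% in these data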;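 also: 0% = DMSO-treated RORA cells and 100% = added signal equal to DMSO minus mock-transfected cells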
MT1-MMP txn act: MT1-MMP promoter reporter activation – cell-based, luciferase luminescence, primary screen; HT1080 MT1-MMP promoter luciferase reporter, overnight; hits give high values; activation factor at 10 µM; actives 0.16% (n = 86,000);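 active = activation factor of at least 2 for MT1-MMP transcription at 10 µM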
Starred values were filed as active, the others as inactive; x = no result given.

SMILES | MMP-13 inhibitor | SF1 activator | TNAP act DEA | RORA act | MT1-MMP txn act
CC(C)NC(=O)[C@@H]1C[C@@]1(C)[C@@H](NC(=O)OCc1ccccc1)c1ccccc1 | x | x | x | x | 1.1
Cc1ccn2cc(C(=O)Nc3ccccc3N3CCOCC3)nc2c1 | 7 | 18 | 1 | 55* | 1.3
Cc1ccc(C2CCN(C(=O)Nc3ccccc3)C2)cc1 (configuration not stated) | -12 | 58* | 1 | 92* | 1.5
C=C(C)CSc1nncn1/N=C/c1ccc(OC)cc1 | 3 | 55* | 0.8 | 49* | 1.9
O=C(Nc1ccccc1)N(O)c1ccc(Cl)cc1 | 0 | 58* | 0.7 | 46 | 1.9
CCC#CCOCC(=S)Nc1ccccc1 | x | x | x | x | 1.2
Cc1csc(NC(=O)c2ccoc2C)n1 | 1 | 56* | 0.9 | 38 | 1.5
Cc1oc(-c2ccccc2)cc1C(=O)Nc1ccc2ccccc2c1 | x | x | x | x | 1.2
CCCCCC1=C2CNC(C)(C(=O)OC)C=C2C(C)C1=O (configuration not stated) | x | x | x | x | 1.1
CC(=O)c1cnc2nc(C(F)(F)F)nn2c1C | -7 | 8 | 0.8 | -13 | 1
CC1(C)CC(=O)c2cnc(N)nc2C1 | x | x | x | x | 2.4*
c1ccc(CSCc2cn3ccsc3n2)cc1 | -10 | 54* | 0.8 | 58* | 1.7
COc1ccc(NC(=O)c2cc(C(C)C)on2)c(OC)c1 | 3 | 50* | 0.9 | 70* | 1.5
O=C(NCCc1c[nH]c2ccccc12)c1cnc2sccn2c1=O | 7 | 60* | 1 | 38 | 1.8
Cc1ccc(-n2ncc3c(NCc4ccccc4)ncnc32)cc1 | -12 | 62* | 0.9 | 61* | 1.4
CCn1c(SCC(=O)Nc2ccc(C(C)=O)cc2)nc2ccccc21 | 5 | 65* | 0.9 | 62* | 1.4
Cc1cccc(-n2ncc3c(NCc4cccnc4)ncnc32)c1 | -19 | 56* | 0.8 | 73* | 1.4
COc1ccc(C(=O)c2ccc(OC)c(OC)c2)cc1OC | -6 | -6 | 0.9 | 0 | 1.1
FC(F)Oc1ccc(/C=N/c2c(-c3ccc(OC(F)F)cc3)nc3n2CCS3)cc1 | x | x | x | x | 1.7
CC1CN(c2ncnc3c2cnn3-c2ccc(Cl)cc2)CC(C)O1 (configuration not stated) | -8 | 75* | 1 | 67* | 1.5
COc1ccc(NC(=O)Nc2ccc(OC)cc2)cc1 | x | x | x | x | 1.3
COc1cc(NC(=O)c2c(F)c(F)c(F)c(F)c2F)c(OC)cc1Cl | 1 | 1 | 0.9 | -24 | 1.1
O=C(Nc1ccc(Oc2ncccn2)cc1)c1ccco1 | 2 | 10 | 1 | 13 | 1.1
Cc1ccc(SCc2c(C#N)c3ccccc3n2C)cc1 | 2 | -14 | 0.8 | -6 | 1.1
CC(C)(C)NC(=O)C(c1ccc(I)cc1)N(CCN1CCOCC1)C(=O)CCCNC(=O)c1ccccc1 (configuration not stated) | x | x | x | x | 1
SMILES | MMP-13 inhibitor | SF1 activator | TNAP act DEA | RORA act | MT1-MMP txn act
COc1ccc(NC(=O)c2ccccc2NC(=O)COc2ccccc2)cc1 | x | x | x | x | 1
COc1cc(NC2c3ccccc3C(=O)N2c2ccc(C)cn2)cc(OC)c1OC (configuration not stated) | 0 | 43 | 0.9 | 20 | 1.3
COc1cc(NC(=O)C(C)C)ccc1NC(=O)c1ccco1 | 4 | 54* | 0.8 | 44 | 1.1
COc1ccc2nc(N3CCCCC3)c(C#N)cc2c1 | -12 | 50* | 1.1 | 31 | 1.3
C/C(N)=C(/C#N)C(=O)COC(=O)C1CCC(C(C)(C)C)CC1 (configuration not stated) | x | x | x | x | 1
c1ccc(-c2nnc(-c3ccco3)o2)cc1 | -61 | 51* | 1 | 23 | 1.7
COC(=O)[C@@]1(Cc2ccccc2)[C@H]2c3cc(C(=O)N4CCCC4)n(Cc4c(CO)[nH]cc(C)c4=O)c3C[C@H]2CN1C(=O)c1ccccc1 | x | x | x | x | 1.2
CC1CCC(NC(=O)Cn2c(=O)[nH]c3ccsc3c2=O)CC1 (configuration not stated) | 2 | 47 | 0.9 | 51* | 1.7
COc1cccc(C(=O)Nc2c(C)n[nH]c2C)c1 | 4 | -9 | 1 | -7 | 1.1
CCOC(=O)c1c(C)oc2cc3c(C(=O)OCC)c(C)oc3cc12 | x | x | x | x | 1.4
O=c1c2ccccc2nnn1CSc1nnc2ccccn12 | 0 | 78* | 0.9 | 23 | 1.5
O=c1sc(Nc2ccccc2)nc2ccsc12 | 5 | 56* | 0.8 | 70* | x
Cn1c(NCc2ccccc2Cl)nc2ccccc21 | 3 | 46 | 0.9 | 50* | 1.2
COC(=O)c1sc(NC(=O)c2cc3c(s2)CCCC3)nc1C | -7 | 18 | 0.9 | 43 | 1.3
CCC1CC(CSc2ncn[nH]2)OC1=O (configuration not stated) | x | x | x | x | 1.1
CCC/C=C(\CCC)C(NC(=O)c1cccs1)c1ccc(C(F)(F)F)cc1 (configuration not stated) | x | x | x | x | 1.1
Cc1cc(NO)nc(-c2ccc(Br)cc2)n1 | -10 | 64* | 0.9 | 59* | 1.7
CCOC(=O)c1ccccc1NC1c2ccccc2C(=O)N1c1ccc(C)cn1 (configuration not stated) | -1 | 62* | 0.9 | 22 | x
CCCC1=C(C(=O)OCC)C(c2cc(Cl)cc(OC)c2OCc2ccccc2)NC(=O)N1 (configuration not stated) | x | x | x | x | 1
Cc1ccc2nc(SC(C)C(=O)N3CCCC3)[nH]c2c1 (configuration not stated) | -4 | 28 | 0.9 | 22 | 1.5
Clc1ccc(-n2ncc3c(N4CCCCCC4)ncnc32)cc1 | -3 | -76 | 0.9 | -68 | x
O=C(Nc1cccc(Br)c1)c1ccn[nH]1 | 5 | 31 | 1.1 | 54* | 1.7
Cc1cnc(C(=O)Nc2nnc(C(C)C)s2)cn1 | 4 | 68* | 0.9 | 33 | 1.6
Cc1ccc(C2/C(=C(\O)c3cnn(-c4ccccc4)c3C)C(=O)C(=O)N2CCN(C)C)o1 (configuration not stated) | -12 | 53* | 1 | 9 | 1.8
Cc1ccccc1Cn1c(=O)n(CCCC(=O)NCc2ccco2)c(=O)c2ccccc21 | 2 | 25 | 1 | -1 | 1
COC(=O)CNc1c(-c2ccccn2)nc2ccc(Br)cn12 | -2 | 69* | 0.9 | 60* | 0.5
CC(C)c1cc(C(=O)NC2CCCCC2)no1 | 0 | 54* | 0.9 | 11 | 1.8
O=C(NCCC1=CCCCC1)c1ccc(CN2CCOCC2)cc1 | 8 | 40 | 0.9 | 96* | 1.6
COc1ccc2c(c1)CCc1c(C(=O)N3CCCCCC3)noc1-2 | 0 | 57* | 0.9 | 5 | 1.6
